Source: PubChem BioAssay
Records with an inconclusive call do not appear.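 The calls were made as follows, unless noted: active = inhibition over a set limit, the all-compound mean plus 3 SD, in both replicate runs; inconclusive = over that limit in just one replicate run; inactive = at or under that limit in both runs.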

What was measured:
[1] = S. cerevisiae growth inhibition in permissive medium (OD615), pilot counter-assay for S. cerevisiae lifespan shortening project, permissive growth control (AID 705;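 active = growth inhibition above 25% in both replicates, a cutoff set 3 SD above the mean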); conditions: OD615, 24 h, at 10 µM, hits give high values
In short: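 Material: engineered DeaD yeast; Compound: one dose 10 µM, DMSO 0.25% final; Detection: absorbance (optical density) at 615 nm; Buffer or medium: permissive raffinose/galactose medium; Timing: 24 h exposure, 30 °C.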

[2] = S. cerevisiae growth inhibition in restrictive medium, OD615, pilot screen, restrictive growth control, yeast lifespan reduction project (AID 706;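 active = growth inhibition above a set limit, 3 SD over mean compound inhibition, in both replicates, cut at about 43% in these data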;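 also: modified DeaD lifespan yeast strain shifted to restrictive glucose medium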); conditions: OD615, 48 h, at 10 µM, hits give high values
In short: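 Buffer or medium: restrictive glucose medium (CSMM-D); test system: modified S. cerevisiae; doses: single dose of 10 µM compound final, 0.25% DMSO; schedule: 48 h compound exposure at 30 °C; detection: absorbance (optical density) measured at 615 nm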

[3] = doxorubicin toxicity protection in MRP-1 cells – H69AR cells, CellTiter-Glo, duplicate, MRP-1 activator project, pilot screen (AID 807;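 active = viability increase at or above a cutoff of the median across tested compounds plus 3 SD, cut at about 8.5% in these data, passing the limit was not always enough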;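 also: compound pretreatment 18-22 h then 72 h combined with doxorubicin; 0% = doxorubicin alone and 100% = vehicle without doxorubicin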); conditions: H69AR viability with doxorubicin, CellTiter-Glo luminescence; at 10 µM; hits give high values
[4] = viability of HCT116 without oncogenic beta-catenin – human colon tumor cells, pilot screen (AID 823;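 active = cell viability at or below a set limit in both duplicate runs, the limit being the all-compound median minus 4 SD, cut at about 23% in these data, passing the limit was not always enough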;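 also: 0% = wells killed by 20 µM Hyamine and 100% = untreated DMSO cell wells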); conditions: HCT116 beta-catenin knockout viability, CellTiter-Glo, 60 h; at 10 µM; hits give low values
[5] = viability of PTEN-null HCT116 cells – cell-based, HCT116 clonal line, CellTiter-Glo, pilot screen (AID 824;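 active = viability at or below 27.92% in each of two runs, the all-compound median minus 4 SD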;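 also: 0% = 20 µM Hyamine control and 100% = vehicle cell control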); conditions: HCT116 PTEN-deleted viability, 60 h, at 10 µM, hits give low values
[6] = RAM pathway blockade in budding yeast – dse1pr::URA3 reporter, 5-FOA selection, pilot screen (AID 869);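 also: 0% = DMSO wells with no growth and 100% = 10 µM 1-NA-PP1 with full growth; RAM network block rescues cells from 5-FOA so hits raise OD615 growth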; conditions: S. cerevisiae dse1pr::URA3 5-FOA growth, OD615, 2 d; at 10 µM; hits give high values; strain carries analog-sensitive mutant Cbk1 kinase
[7] = RAM signaling pathway blockade in yeast – S. cerevisiae, Pdr1DBD-CYC8 efflux-inhibited sensitized strain, primary screen (AID 1298;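 active = RAM network inhibition above 8.4% in each of two replicates, 3 SD over the compound average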;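 also: 0% = DMSO untreated cells without growth and 100% = 10 µM 1-NA-PP1 full growth; higher means more yeast growth rescued from 5-FOA killing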); conditions: S. cerevisiae cbk1-as DSE1-URA3 strain, 5-FOA growth OD615, 2 d; at 50 µM; hits give high values

COc1ccc(OC)c(S(=O)(=O)n2nc(-c3ccccc3)cc2N)c1
inactive: growth inhibition [1] -6.75% | growth inhibition [2] -2.54% | viability increase [3] -2.02% | viability [4] 104% | viability [5] 103% | inhibition [6] 0.795% | RAM network inhibition [7] 1.93%

CCn1c(C(=O)N2CCc3ccccc3C2)cc2sccc21
inactive: growth inhibition [1] -11.6% | growth inhibition [2] -2.25% | viability increase [3] -0.05% | viability [4] 84.1% | viability [5] 74.5% | inhibition [6] 0.465% | RAM network inhibition [7] 4.84%

CCCN(CCC)CCNC(=O)Cn1cnc2sc(C)c(S(=O)(=O)N3CCOCC3)c2c1=O
inactive: growth inhibition [1] -0.07% | growth inhibition [2] -5.45% | viability increase [3] -2.63% | viability [4] 95.3% | viability [5] 98% | inhibition [6] 0.875% | RAM network inhibition [7] 2.96%

CC1=CC(C)(C)N(C(=O)CSc2nccn2C)c2cc(C)ccc21
inactive: growth inhibition [1] -12.3% | growth inhibition [2] -6.42% | viability increase [3] -3.04% | viability [4] 84.6% | viability [5] 84% | inhibition [6] 1.09% | RAM network inhibition [7] 0.77%

COc1cc(C(c2sc3nc(C)nn3c2O)N2CCc3ccccc3C2)cc(OC)c1OC (configuration not stated)
inactive: growth inhibition [1] 3.55% | growth inhibition [2] -1.53% | viability increase [3] -1.3% | viability [4] 110% | viability [5] 96.1% | inhibition [6] 1.23% | RAM network inhibition [7] 2.85%

COCCCNC(=O)c1ccccc1Oc1ccccc1
inactive: growth inhibition [1] -8.28% | growth inhibition [2] -2.05% | viability increase [3] -1.39% | viability [4] 96.3% | viability [5] 97% | inhibition [6] 1.46% | RAM network inhibition [7] 1.58%

O=C(NCCN1C(=O)C2C3C=CC(C3)C2C1=O)NCc1ccccc1 (configuration not stated)
inactive: growth inhibition [1] -14.8% | growth inhibition [2] 3.81% | viability increase [3] -0.69% | viability [4] 102% | viability [5] 99.8% | inhibition [6] 1.61% | RAM network inhibition [7] 1.83%

CNC(=O)c1c(N)sc2c1CCCCC2
inactive: growth inhibition [1] -2.01% | growth inhibition [2] 8.19% | viability increase [3] -3.12% | viability [4] 88.8% | viability [5] 88.1% | inhibition [6] 1.19% | RAM network inhibition [7] 4.13%

Cc1ccc(C(c2sc3ncnn3c2O)N2CCC(C)CC2)cc1 (configuration not stated)
inactive: growth inhibition [1] 1.13% | growth inhibition [2] 10.3% | viability increase [3] 3.76% | viability [4] 102% | viability [5] 90.2% | inhibition [6] 1.9% | RAM network inhibition [7] 2.69%

Cn1c(=O)[nH]c(=O)c2c1nc(NC1CCCCC1)n2CCO
inactive: growth inhibition [1] -16.7% | growth inhibition [2] -22.4% | viability increase [3] -2.15% | viability [4] 102% | viability [5] 97.9% | inhibition [6] 1.19% | RAM network inhibition [7] 3.67%

CC(C)N(Cc1nc(-c2ccccc2)no1)C(=O)COc1ccccc1
inactive: growth inhibition [1] -12% | growth inhibition [2] -11.7% | viability increase [3] -3.65% | viability [4] 88.2% | viability [5] 89.7% | inhibition [6] 1.03% | RAM network inhibition [7] 3.19%

COc1ccc(S(=O)(=O)NCc2ccccc2Cl)cc1OC
inactive: growth inhibition [1] -5.85% | growth inhibition [2] 2.66% | viability increase [3] -1.42% | viability [4] 102% | viability [5] 96.1% | inhibition [6] 1.98% | RAM network inhibition [7] 2.86%

Cc1cccc(N2C(=O)SC(N(CC(=O)O)c3cccc(C)c3)C2=O)c1 (configuration not stated)
inactive: growth inhibition [1] -12.5% | growth inhibition [2] 15.6% | viability increase [3] -3.96% | viability [4] 103% | viability [5] 99.1% | inhibition [6] 1.24% | RAM network inhibition [7] 5.06%

CC(=O)Nc1nc2ccccc2n1CCN(C)C
inactive: growth inhibition [1] -5.31% | growth inhibition [2] -3.15% | viability increase [3] -0.15% | viability [4] 99.3% | viability [5] 103% | inhibition [6] 2.95% | RAM network inhibition [7] 7.04%

O=C(O)CC(C(=O)NC1CCCCC1)C1CCCO1 (configuration not stated)
inactive: growth inhibition [1] -1.02% | growth inhibition [2] -15.1% | viability increase [3] -1.68% | viability [4] 98.3% | viability [5] 102% | inhibition [6] 0.36% | RAM network inhibition [7] 1.76%

CCOc1ccc(NC(=O)CN(c2ccc(OC)cc2)S(C)(=O)=O)cc1
inactive: growth inhibition [1] 6.96% | growth inhibition [2] -0.54% | viability increase [3] 0.19% | viability [4] 98.1% | viability [5] 98.8% | inhibition [6] 1.7% | RAM network inhibition [7] 4.91%

COc1ccc(S(=O)(=O)Nc2ccc3oc(C)c(C(=O)O)c3c2)cc1
inactive: growth inhibition [1] 3.11% | growth inhibition [2] -3.25% | viability increase [3] -2.36% | viability [4] 95.5% | viability [5] 91.2% | inhibition [6] 1.54% | RAM network inhibition [7] 3.39%

COc1ccc(C2CC(C(F)(F)F)n3ncc(C(=O)O)c3N2)cc1OC (configuration not stated)
inactive: growth inhibition [1] -0.77% | growth inhibition [2] -3% | viability increase [3] 0.06% | viability [4] 97.2% | viability [5] 97.9% | inhibition [6] 0.23% | RAM network inhibition [7] -0.41%

Cn1c(NC(=O)CCC2CCCCC2)cc(=O)n(C)c1=O
inactive: growth inhibition [1] -1.97% | growth inhibition [2] -10.8% | viability increase [3] 2.29% | viability [4] 92.9% | viability [5] 83.6% | inhibition [6] 0.52% | RAM network inhibition [7] -1.2%

COC(=O)CCS(=O)(=O)c1cc(Cl)ccc1Cl
inactive: growth inhibition [1] -5.18% | growth inhibition [2] 7.17% | viability increase [3] -1.81% | viability [4] 95.4% | viability [5] 94.9% | inhibition [6] -1.08% | RAM network inhibition [7] 1.34%

Cc1nc2sc(C(c3ccc(C(C)C)cc3)N3CCN(CCO)CC3)c(O)n2n1 (configuration not stated)
inactive: growth inhibition [1] -9.91% | growth inhibition [2] -9.61% | viability increase [3] -0.75% | viability [4] 97% | viability [5] 98.1% | inhibition [6] 1.58% | RAM network inhibition [7] 2.77%

CCOc1ccccc1Nc1cc(C)nc2nc(C)nn12
inactive: growth inhibition [1] -11.9% | growth inhibition [2] -9.62% | viability increase [3] -2.37% | viability [4] 104% | viability [5] 97.2% | inhibition [6] 1.67% | RAM network inhibition [7] -1.47%

C=CCn1c(=N)c(C(=O)OCC)cc2c(=O)n3cc(C)ccc3nc21
inactive: growth inhibition [1] 1.62% | growth inhibition [2] 0.61% | viability increase [3] -1.79% | viability [4] 87% | viability [5] 87.4% | inhibition [6] 1.7% | RAM network inhibition [7] 3.98%

COc1ccc(C(=O)Nc2ccccc2C(=O)NCCCn2ccnc2)cc1
inactive: growth inhibition [1] -1.82% | growth inhibition [2] -2.64% | viability increase [3] -0.82% | viability [4] 95.1% | viability [5] 92.9% | inhibition [6] 0.715% | RAM network inhibition [7] 2.86%

CCOC(=O)C1=C(C)N(C)C(C)=C(C(=O)OCC)C1c1ccccn1
inactive: growth inhibition [1] -13.2% | growth inhibition [2] -14.6% | viability increase [3] -0.35% | viability [4] 96.2% | viability [5] 91.6% | inhibition [6] 1.98% | RAM network inhibition [7] 0.62%

CCc1ccccc1N1CC23C=CC(O2)C(C(=O)OCC(C)C)C3C1=O (configuration not stated)
inactive: growth inhibition [1] -14.3% | growth inhibition [2] -12.6% | viability increase [3] -0.48% | viability [4] 93.7% | viability [5] 89.6% | inhibition [6] 0.385% | RAM network inhibition [7] 0.42%

Cn1c(=O)oc2cc(S(=O)(=O)N3CCC(C(=O)N4CCN(c5ccccc5)CC4)CC3)ccc21
inactive: growth inhibition [1] 0.31% | growth inhibition [2] 3.94% | viability increase [3] -2.78% | viability [4] 94.6% | viability [5] 93.1% | inhibition [6] -0.21% | RAM network inhibition [7] 7.13%

CC(=O)N1CCN(CCN=CC2=C(O)CC(c3ccc(Cl)cc3)CC2=O)CC1 (configuration not stated)
inactive: growth inhibition [1] -8.45% | growth inhibition [2] -3.19% | viability increase [3] 1.98% | viability [4] 99.2% | viability [5] 101% | inhibition [6] 1.2% | RAM network inhibition [7] -0.17%

CCc1ccccc1NC(=O)c1onc(C)c1Cl
inactive: growth inhibition [1] -5.87% | growth inhibition [2] 1.99% | viability increase [3] -0.41% | viability [4] 108% | viability [5] 97.7% | inhibition [6] 2.18% | RAM network inhibition [7] -1.13%

O=C(O)CCC(=O)c1ccc2c(c1)OCCO2
inactive: growth inhibition [1] -6.04% | growth inhibition [2] 8.29% | viability increase [3] -1.32% | viability [4] 101% | viability [5] 103% | inhibition [6] 1.79% | RAM network inhibition [7] -1.36%

COc1cccc(C2=NOC(C(=O)N3CCN(C(=O)c4ccco4)CC3)C2)c1 (configuration not stated)
inactive: growth inhibition [1] 5% | growth inhibition [2] -4.4% | viability increase [3] -2.95% | viability [4] 95.6% | viability [5] 95.2% | inhibition [6] -0.3% | RAM network inhibition [7] 0.01%

Cc1ccc(S(=O)(=O)Cc2ccc(C(=O)N3CCN(c4ccccn4)CC3)o2)cc1
inactive: growth inhibition [1] -6.39% | growth inhibition [2] -3.59% | viability increase [3] -4.22% | viability [4] 87.1% | viability [5] 79.8% | inhibition [6] 1.25% | RAM network inhibition [7] 3.12%

COc1ccc(NC(=O)Nc2ccc3nccnc3c2)cc1
inactive: growth inhibition [1] -13.5% | growth inhibition [2] -17.2% | viability increase [3] -4.49% | viability [4] 67.5% | viability [5] 68.7% | inhibition [6] 1.81% | RAM network inhibition [7] 3.72%

O=C(CSc1nnc(Cn2c(=O)sc3ccccc32)n1-c1ccccc1)NCc1ccco1
inactive: growth inhibition [1] -3.11% | growth inhibition [2] -1.47% | viability increase [3] -4.7% | viability [4] 99.5% | viability [5] 98.1% | inhibition [6] 1.22% | RAM network inhibition [7] 6%

CCOC(=O)C(C)c1nn(C)c(=O)c2ccccc12 (configuration not stated)
inactive: growth inhibition [1] -3.15% | growth inhibition [2] -5.69% | viability increase [3] -2.34% | viability [4] 97.4% | viability [5] 92.7% | inhibition [6] 1.42% | RAM network inhibition [7] 1.72%

c1ccc(N(c2ccccc2)c2nc(N3CCOCC3)nc(N3CCOCC3)n2)cc1
inactive: growth inhibition [1] 4.5% | growth inhibition [2] -1.27% | viability increase [3] -3.09% | viability [4] 92.2% | viability [5] 89.9% | inhibition [6] 4.5% | RAM network inhibition [7] 3.75%
